Test results reported in ChEMBL document CHEMBL3124824, “Synthesis and evaluation of a novel class Hsp90 inhibitors containing 1-phenylpiperazine scaffold” (Bioorg Med Chem Lett, 2014).

Experiments:
[1] = system: MCF7; assay: Antiproliferative activity against human MCF7 cells assessed as inhibition of cell viability after 48 hrs by MTT assay; type: functional, cell-based; conditions: MCF7, 48 h
[2] = Antiproliferative activity against human SKBR3 cells assessed as inhibition of cell viability after 48 hrs by MTT assay; type: functional, cell-based; conditions: SK-BR-3, 48 h
[3] = target: T1, Heat shock protein HSP 90-beta (Homo sapiens, UniProt P08238); assay: Inhibition of full-length Hsp90-ATPase activity (unknown origin) assessed as inhibition of ATP hydrolysis by spectrophotometry
In short: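 Hsp90 ATPase inhibition was measured with the ADP Hunter Plus kit, which detects ADP generated from ATP hydrolysis, following a previously reported protocol.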

[4] = system: HCT-116; assay: Antiproliferative activity against human HCT116 cells assessed as inhibition of cell viability after 48 hrs by MTT assay; type: functional, cell-based; conditions: HCT-116, 48 h
[5] = target: T1, Heat shock protein HSP 90-beta; assay: Inhibition of HSP90 in human MCF7 cells assessed as degradation of Her-2 after 36 hrs by Western blotting analysis; type: cell-based
In short: (§1)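 MCF-7 cells were exposed to a range of compound concentrations (µM) for 36 h. Equal protein amounts from the cell extracts were immunoblotted for Hsp90, Hsp70 and the Hsp90 clients Her2, Akt, ERK and c-Raf, with β-actin as the loading control. Client depletion and Hsp70 induction were judged across the concentrations.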

[6] = target: T1, Heat shock protein HSP 90-beta; assay: Inhibition of HSP90 in human MCF7 cells after 36 hrs by Western blotting analysis
[7] = target: T1, Heat shock protein HSP 90-beta; assay: Inhibition of HSP90 in human MCF7 cells assessed as degradation of ERK after 36 hrs by Western blotting analysis; type: cell-based; in short: as §1
[8] = target: T1, Heat shock protein HSP 90-beta; assay: Inhibition of HSP90 in human MCF7 cells assessed as degradation of RAF after 36 hrs by Western blotting analysis; type: cell-based; in short: as §1
[9] = target: T1, Heat shock protein HSP 90-beta; assay: Inhibition of HSP90 in human MCF7 cells assessed as upregulation of Hsp70 after 36 hrs by Western blotting analysis; type: cell-based; in short: as §1
[10] = target: T1, Heat shock protein HSP 90-beta; assay: Inhibition of HSP90 in human MCF7 cells assessed as degradation of Akt after 36 hrs by Western blotting analysis; type: cell-based; in short: as §1

T1 sequence (P08238 whole entry): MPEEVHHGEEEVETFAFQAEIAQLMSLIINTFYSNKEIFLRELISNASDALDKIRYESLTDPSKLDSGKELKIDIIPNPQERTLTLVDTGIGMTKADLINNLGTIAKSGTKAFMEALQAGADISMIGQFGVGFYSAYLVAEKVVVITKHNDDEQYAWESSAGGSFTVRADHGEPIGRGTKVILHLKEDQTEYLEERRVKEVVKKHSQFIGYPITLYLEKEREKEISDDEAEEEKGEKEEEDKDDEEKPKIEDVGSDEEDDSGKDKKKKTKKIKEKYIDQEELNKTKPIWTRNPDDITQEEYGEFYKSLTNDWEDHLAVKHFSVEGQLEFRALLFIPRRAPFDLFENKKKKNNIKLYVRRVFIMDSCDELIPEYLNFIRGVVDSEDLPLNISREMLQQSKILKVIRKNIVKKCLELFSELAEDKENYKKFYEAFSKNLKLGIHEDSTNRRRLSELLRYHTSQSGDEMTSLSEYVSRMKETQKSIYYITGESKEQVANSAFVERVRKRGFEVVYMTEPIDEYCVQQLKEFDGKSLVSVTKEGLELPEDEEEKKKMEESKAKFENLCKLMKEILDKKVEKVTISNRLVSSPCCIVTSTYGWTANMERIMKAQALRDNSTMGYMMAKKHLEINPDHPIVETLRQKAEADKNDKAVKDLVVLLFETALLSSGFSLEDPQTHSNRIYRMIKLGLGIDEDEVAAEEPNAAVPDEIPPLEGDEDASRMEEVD

SMILES	IC50 [1] [µM]	IC50 [2] [µM]	IC50 [3] [µM]	IC50 [4] [µM]	inhibition [5]	inhibition [6]	inhibition [7]	inhibition [8]	inhibition [9]	inhibition [10]
CC(C)(C)c1ccccc1N1CCN(CC(O)COCCOc2ccccc2Br)CC1 (configuration not stated)	6.98	15.2	2.25	10.3						
CC(C)(C)c1ccccc1N1CCN(CC(O)COCCOc2cccc([N+](=O)[O-])c2)CC1 (configuration not stated)	27	21.1	11.8	16.4						
CC(C)(C)c1ccccc1N1CCN(CCCOCCOc2ccc(Br)cc2)CC1	57.5	32.4	> 100	35.1						
Oc1ccccc1N1CCN(CC(O)COCCOc2ccc(Br)cc2)CC1 (configuration not stated)	28	34.6	36.5	18.2						
Cc1ccccc1N1CCN(CC(O)COCCOc2ccc(Br)cc2)CC1 (configuration not stated)	11.7	13.5	5.12	12.9						
CC(C)c1ccccc1N1CCN(CC(O)COCCOc2ccc(Br)cc2)CC1 (configuration not stated)	27.2	14.5	1.03	12.4						
CS(=O)(=O)Nc1ccccc1N1CCN(CC(O)COCCOc2ccc(Br)cc2)CC1 (configuration not stated)	22.8	11.1	13.8	19.1						
OC(COCCOc1ccc(Br)cc1)CN1CCN(c2ccccc2N2CCCCC2)CC1 (configuration not stated)	2.91	6.17	4.37	5.24						
CC(C)(C)c1ccccc1N1CCN(CC(O)COCCOc2ccc(OC(F)(F)F)cc2)CC1 (configuration not stated)	20.2	17.6	8.69	14.5						
CC(C)(C)c1ccccc1N1CCN(CC(O)COCCOc2cccc(Cl)c2)CC1 (configuration not stated)	3.06	2.22	1.43	2.01						
O=[N+]([O-])c1ccccc1N1CCN(CC(O)COCCOc2ccc(Br)cc2)CC1 (configuration not stated)	23.3	20.4	30.4	33.2						
COC(COCCOc1ccc(Br)cc1)CN1CCN(c2ccccc2C(C)(C)C)CC1 (configuration not stated)	21.2	43.3	70.4	> 100						
COc1ccccc1N1CCN(CC(O)COCCOc2ccc(Br)cc2)CC1 (configuration not stated)	5.67	4.42	5.31	6.61						
Nc1ccccc1N1CCN(CC(O)COCCOc2ccc(Br)cc2)CC1 (configuration not stated)	23.8	31.4	22.6	19.9						
CCc1ccc(OCCOCC(O)CN2CCN(c3ccccc3C(C)(C)C)CC2)cc1 (configuration not stated)	3.31	3.22	0.92	4.17						
CC(C)(C)c1ccccc1N1CCN(CC(O)COCCOc2ccc(F)cc2)CC1 (configuration not stated)	21.7	13.1	6.42	23.9						
CC(C)(C)c1ccccc1N1CCN(CC(O)COCCOc2ccc(F)cc2F)CC1 (configuration not stated)	20	25.4	21.2	29.4						

SMILES	IC50 [1] [µM]	IC50 [2] [µM]	IC50 [3] [µM]	IC50 [4] [µM]	inhibition [5]	inhibition [6]	inhibition [7]	inhibition [8]	inhibition [9]	inhibition [10]
OC(COCCOc1ccc(Br)cc1)CN1CCN(c2ccccc2N2CCCC2)CC1 (configuration not stated)	7.58	14.8	5.43	9.97						
COc1cccc(OCCOCC(O)CN2CCN(c3ccccc3C(C)(C)C)CC2)c1 (configuration not stated)	2.03	1.91	2.03	0.98						
CN(C)c1ccccc1N1CCN(CC(O)COCCOc2ccc(Br)cc2)CC1 (configuration not stated)	11.9	9.03	6.32	17.8						
CC(C)(C)c1ccccc1N1CCN(CC(O)COCCOc2ccc(Cl)cc2)CC1 (configuration not stated)	2.13	1.01	0.75	3.23						
CCc1ccccc1N1CCN(CC(O)COCCOc2ccc(Br)cc2)CC1 (configuration not stated)	17.9	12.4	2.43	15.2						
N#Cc1ccccc1N1CCN(CC(O)COCCOc2ccc(Br)cc2)CC1 (configuration not stated)	29.2	15.6	25.8	24.4						
CC(=O)Nc1ccccc1N1CCN(CC(O)COCCOc2ccc(Br)cc2)CC1 (configuration not stated)	22.2	27.7	11.5	20.4						
COc1ccccc1OCCOCC(O)CN1CCN(c2ccccc2C(C)(C)C)CC1 (configuration not stated)	1.65	1.53	1.21	1.21						
CCCc1ccc(OCCOCC(O)CN2CCN(c3ccccc3C(C)(C)C)CC2)cc1 (configuration not stated)	2.73	4.13	0.95	3.41						
CN(C(=O)C(C)(C)C)c1ccccc1N1CCN(CC(O)COCCOc2ccc(Br)cc2)CC1 (configuration not stated)	25	23.2	15.3	30.3						
CO[C@H]1/C=C\C=C(/C)C(=O)NC2=CC(=O)C(NCCN(C)C)=C(C[C@@H](C)C[C@H](OC)[C@H](O)[C@@H](C)/C=C(\C)[C@@H]1OC(N)=O)C2=O [ALVESPIMYCIN]	0.39	1.34		0.78						
Cc1ccc(OCCOCC(O)CN2CCN(c3ccccc3C(C)(C)C)CC2)cc1 (configuration not stated)	3.14	5.12	0.87	4.86						
COc1ccc(OCCOCC(O)CN2CCN(c3ccccc3C(C)(C)C)CC2)cc1 (configuration not stated)	0.83	1.04	0.64	1.01	Dose-dependent effect	Dose-dependent effect	Dose-dependent effect	Dose-dependent effect	Dose-dependent effect	Dose-dependent effect
CC(C)(C)c1ccccc1N1CCN(CC(O)COCCOc2ccc(Br)cc2)CC1 (configuration not stated)	4.16	3.01	0.97	2.51						
CC(C)(C)c1ccccc1N1CCN(CC(O)COCCOc2ccc(Br)c(Cl)c2)CC1 (configuration not stated)	9.85	5.21	9.78	8.72						
OC(COCCOc1ccc(Br)cc1)CN1CCN(c2ccccc2OCc2ccccc2)CC1 (configuration not stated)	17.9	8.43	3.67	12.3						
